Measured values taken from ChEMBL document CHEMBL1123194, “Isozyme-specific enzyme inhibitors. 11. L-homocysteine-ATP S-C5' covalent adducts as inhibitors of rat methionine adenosyltransferases” (J Med Chem, 1986).
pKi: −log10 of the molar value. Values joined by “and” are separate entries in the source; they are usually repeats but may differ in a detail not shown here. Identical values can stand only once.

Tests used:
[1] = Michaelis constant (KM) was evaluated; type: ADME
[2] = target: S-adenosylmethionine synthase isoform type-2 (Rattus norvegicus, UniProt P18298); assay: Inhibition constant was evaluated with kidney Methionine adenosyltransferase II form of rat methionine adenosyltransferase, when ATP was the variable substrate (60 uM)
Outline: (§1)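 Rat MAT-2 and MAT-T, partially purified as described in earlier work. Assayed at 37 °C for 10 min in duplicate in 150 mM KCl, 15 mM MgCl2, 5 mM dithiothreitol, 50 mM Tris-HCl, pH 8.2, with L-[methyl-14C]methionine and MgATP. Six to eight levels of the variable substrate (0.5-4.0 × KM), two inhibitor levels plus no-inhibitor controls. Product captured on phosphocellulose disks and counted by scintillation. Blanks lacked ATP.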

[3] = target: T1, S-adenosylmethionine synthetase (MAT 1 and MAT 2) (Rattus norvegicus, UniProt P13444+P18298); assay: Inhibition constant was evaluated on novikoff hepatoma (MAT-T) form of rat methionine adenosyltransferase, when ATP was the variable substrate (60 uM); type: protein assay; settings: in the assay text read “120 uM” for “60 uM”; outline: as §1
[4] = target: T1, S-adenosylmethionine synthetase (MAT 1 and MAT 2); assay: Inhibition constant was evaluated on novikoff hepatoma (MAT-T) form of rat methionine adenosyltransferase, when methionine was the variable substrate (2 mM); type: protein assay; outline: as §1
[5] = target: T1, S-adenosylmethionine synthetase (MAT 1 and MAT 2); assay: Inhibition constant was evaluated with kidney (MAT-2) form of rat methionine adenosyltransferase, when methionine was the variable substrate (2 mM); type: protein assay; outline: as §1

Chain of S-adenosylmethionine synthase isoform type-2 (P18298 whole entry, canonical isoform): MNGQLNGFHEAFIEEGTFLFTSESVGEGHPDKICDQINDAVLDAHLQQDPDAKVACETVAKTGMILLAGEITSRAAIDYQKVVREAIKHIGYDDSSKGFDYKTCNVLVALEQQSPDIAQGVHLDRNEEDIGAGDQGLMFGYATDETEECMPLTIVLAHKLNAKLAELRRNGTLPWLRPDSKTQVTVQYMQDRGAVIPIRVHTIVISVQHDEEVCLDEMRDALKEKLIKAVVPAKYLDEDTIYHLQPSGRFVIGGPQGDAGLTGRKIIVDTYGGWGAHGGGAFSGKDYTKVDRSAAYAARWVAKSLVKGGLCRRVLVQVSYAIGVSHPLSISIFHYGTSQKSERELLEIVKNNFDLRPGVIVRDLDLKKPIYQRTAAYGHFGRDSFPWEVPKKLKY

Which Km [1] does the source give for `Nc1ncnc2c1ncn2[C@@H]1O[C@H](COP(=O)(O)OP(=O)(O)OP(=O)(O)O)[C@@H](O)[C@H]1O` here?
Its Km is 140 µM.

What does the source list for `Nc1ncnc2c1ncn2[C@@H]1O[C@H](C(CP(=O)(O)OP(=O)(O)OP(=O)(O)O)[S+]([O-])CCC(N)C(=O)O)[C@@H](O)[C@H]1O` (stereo not given in full)?
pKi [2]: 3.85; Ki [3]: 81 µM

With `CSCC[C@H](N)C(=O)O` [METHIONINE] as the molecule, how does the Km [1] read?
Its Km is 5 µM and 15 µM.

Which Ki [4] does the source give for `Nc1ncnc2c1ncn2[C@@H]1O[C@H](C(CP(=O)(O)OP(=O)(O)NP(=O)(O)O)SCCC(N)C(=O)O)[C@@H](O)[C@H]1O` (stereo not given in full) here?
The Ki was 38 µM.

What about the pKi [2] of the same molecule?
The pKi was 4.80.

And the Ki [3]?
Its Ki is 11 µM.

What about the Ki [5] of the same molecule?
Its Ki is 26 µM.

What does the source list for `Nc1ncnc2c1ncn2[C@@H]1O[C@H](C(CP(=O)(O)OP(=O)(O)OP(=O)(O)O)SCCC(N)C(=O)O)[C@@H](O)[C@H]1O` (single isomer, unassigned; epimer 1)?
pKi [2]: 4.41; Ki [3]: 32 µM; Ki [5]: 62 µM

With `Nc1ncnc2c1ncn2C1OC(CCP(=O)(O)OP(=O)(O)OP(=O)(O)O)[C@@H](O)[C@H]1O` (stereo not given in full) as the molecule, how does the Km [1] read?
Its Km is 75 µM and 310 µM.

With `Nc1ncnc2c1ncn2[C@@H]1O[C@H](C(CP(=O)(O)OP(=O)(O)OP(=O)(O)O)SCCC(N)C(=O)O)[C@@H](O)[C@H]1O` (single isomer, unassigned; epimer 2) as the molecule, how does the pKi [2] read?
Its pKi is 3.74.

And the Ki [3]?
Its Ki is 148 µM.

And the Ki [5]?
The Ki was 200 µM.
